How the values were obtained:
[1] = tested on: Rattus norvegicus; assay: Effect on growth hormone release(GRF) was determined in nembutal-anesthetized rat, at dose of 25 ug/100 g body weight.; type: functional, organism-based
Outline: (§1)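 Male Charles River rats (175-275 g), anesthetized with sodium pentobarbital 6 mg/100 g body weight. Six to nine per group. Peptide or saline given subcutaneously in 0.5 mL, 30 min after anesthetic. Jugular vein blood taken 15 min post-injection. Plasma GH measured by radioimmunoassay and reported as ng/mL, mean ± SEM.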

[2] = biological target: T1, Growth hormone-releasing hormone receptor (Rattus norvegicus) (UniProt Q02644); assay: In vitro rat pituitary cell growth hormone response was obtained; type: functional, cell-based; conditions: Pituitary gland cell
T1 sequence (whole entry): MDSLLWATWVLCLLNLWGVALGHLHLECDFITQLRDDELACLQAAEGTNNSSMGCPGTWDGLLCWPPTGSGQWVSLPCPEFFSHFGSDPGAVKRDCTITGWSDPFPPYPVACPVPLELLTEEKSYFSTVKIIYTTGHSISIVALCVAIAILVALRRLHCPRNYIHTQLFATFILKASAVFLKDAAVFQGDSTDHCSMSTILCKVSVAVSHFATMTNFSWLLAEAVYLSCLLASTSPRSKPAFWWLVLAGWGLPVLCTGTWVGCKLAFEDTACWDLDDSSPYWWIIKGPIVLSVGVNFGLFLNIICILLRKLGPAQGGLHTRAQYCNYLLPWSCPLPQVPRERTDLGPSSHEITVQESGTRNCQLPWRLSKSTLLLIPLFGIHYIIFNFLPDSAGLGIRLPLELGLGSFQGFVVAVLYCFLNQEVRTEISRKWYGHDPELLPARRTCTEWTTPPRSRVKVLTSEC

[3] = biological target: T1, Growth hormone-releasing hormone receptor (Rattus norvegicus); assay: Tested for the potency of growth hormone (GRF) on subcutaneous administration in anesthetized male Charles River rats; type: functional, organism-based
Outline: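 Pentobarbital-anesthetized male rats (175-275 g), six to nine per group, received two subcutaneous doses of analogue or of reference GRF(1-29)NH2, in 0.5 mL, 30 min after anesthesia. Plasma GH measured by RIA 15 min later. Potency with 95% confidence limits calculated from a four-point assay design by the Pugsley method.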

[4] = tested on: Rattus norvegicus; assay: Effect on growth hormone release(GRF) was determined in nembutal-anesthetized rat, at dose of 10 ug/100 g body weight.; type: functional, organism-based; outline: as §1
[5] = tested on: Rattus norvegicus; assay: Effect on growth hormone release(GRF) was determined in nembutal-anesthetized rat, at dose of 20 ug/100 g body weight.; type: functional, organism-based; outline: as §1
[6] = tested on: Rattus norvegicus; assay: Effect on growth hormone release(GRF) was determined in nembutal-anesthetized rat, at dose of 50 ug/100 g body weight.; type: functional, organism-based; outline: as §1
[7] = tested on: Rattus norvegicus; assay: Effect on growth hormone release(GRF) was determined in nembutal-anesthetized rat, at dose of 125 ug/100 g body weight.; type: functional, organism-based; outline: as §1
[8] = tested on: Rattus norvegicus; assay: Effect on growth hormone release(GRF) was determined in nembutal-anesthetized rat, at dose of 40 ug/100 g body weight.; type: functional, organism-based; outline: as §1
[9] = biological target: T1, Growth hormone-releasing hormone receptor (Rattus norvegicus); assay: Effect on growth hormone release(GRF) was determined in nembutal-anesthetized rat, at dose of 100 ug/100 g body weight.; type: functional; outline: as §1
[10] = tested on: Rattus norvegicus; assay: Effect on growth hormone release (GRF) was determined in nembutal-anesthetized rat, at dose of 25 ug/100 g body weight.; type: functional, organism-based; outline: as §1
[11] = tested on: Rattus norvegicus; assay: Effect on growth hormone release (GRF) was determined in nembutal-anesthetized rat, at dose of 62.5 ug/100 g body weight.; type: functional, organism-based; outline: as §1

Row | Compound | Potency [2] [%] | Potency [3] [%] | Plasma GH release [6] [ng/mL] | further results
1 | CC[C@H](C)[C@H](NC(=O)[C@H](C)NC(=O)[C@H](CC(=O)O)NC(=O)[C@H](C)NC(=O)[C@@H](N)Cc1ccc(O)cc1)C(=O)N[C@@H](Cc1ccccc1)C(=O)N[C@H](C(=O)N[C@@H](CC(N)=O)C(=O)N[C@@H](CO)C(=O)N[C@@H](Cc1ccc(O)cc1)C(=O)N[C@@H](CCCN=C(N)N)C(=O)N[C@@H](CCCCN)C(=O)N[C@H](C(=O)N[C@@H](CC(C)C)C(=O)NCC(=O)N[C@@H](CCC(N)=O)C(=O)N[C@@H](CC(C)C)C(=O)N[C@@H](CO)C(=O)N[C@@H](C)C(=O)N[C@@H](CCCN=C(N)N)C(=O)N[C@@H](CCCCN)C(=O)N[C@@H](CC(C)C)C(=O)N[C@@H](CC(C)C)C(=O)N[C@@H](CCC(N)=O)C(=O)N[C@@H](CC(=O)O)C(=O)N[C@H](C(=O)N[C@@H](CCSC)C(=O)N[C@@H](CO)C(=O)N[C@@H](CCCN=C(N)N)C(N)=O)[C@@H](C)CC)C(C)C)[C@@H](C)O | 100 | 100 | – | Plasma GH release [1]: 2570 ng/mL; Plasma GH release [4]: 1180 ng/mL
2 | CC[C@H](C)[C@H](NC(=O)[C@H](C)NC(=O)[C@H](CC(=O)O)NC(=O)[C@H](C)NC(=O)[C@@H](N)Cc1ccc(O)cc1)C(=O)N[C@@H](Cc1ccccc1)C(=O)N[C@H](C(=O)N[C@H](CC(N)=O)C(=O)N[C@@H](CO)C(=O)N[C@@H](Cc1ccc(O)cc1)C(=O)N[C@@H](CCCN=C(N)N)C(=O)N[C@@H](CCCCN)C(=O)N[C@H](C(=O)N[C@@H](CC(C)C)C(=O)NCC(=O)N[C@@H](CCC(N)=O)C(=O)N[C@@H](CC(C)C)C(=O)N[C@@H](CO)C(=O)N[C@@H](C)C(=O)N[C@@H](CCCN=C(N)N)C(=O)N[C@@H](CCCCN)C(=O)N[C@@H](CC(C)C)C(=O)N[C@@H](CC(C)C)C(=O)N[C@@H](CCC(N)=O)C(=O)N[C@@H](CC(=O)O)C(=O)N[C@H](C(=O)N[C@@H](CC(C)C)C(N)=O)[C@@H](C)CC)C(C)C)[C@@H](C)O | 25 | 53 | 2370 | Plasma GH release [5]: 1550 ng/mL
3 | CC[C@H](C)[C@H](NC(=O)[C@H](C)NC(=O)[C@H](CC(=O)O)NC(=O)[C@@H](C)NC(=O)[C@@H](N)Cc1ccc(O)cc1)C(=O)N[C@@H](Cc1ccccc1)C(=O)N[C@H](C(=O)N[C@@H](CC(N)=O)C(=O)N[C@@H](CO)C(=O)N[C@@H](Cc1ccc(O)cc1)C(=O)N[C@@H](CCCN=C(N)N)C(=O)N[C@@H](CCCCN)C(=O)N[C@H](C(=O)N[C@@H](CC(C)C)C(=O)NCC(=O)N[C@@H](CCC(N)=O)C(=O)N[C@@H](CC(C)C)C(=O)N[C@@H](CO)C(=O)N[C@@H](C)C(=O)N[C@@H](CCCN=C(N)N)C(=O)N[C@@H](CCCCN)C(=O)N[C@@H](CC(C)C)C(=O)N[C@@H](CC(C)C)C(=O)N[C@@H](CCCN=C(N)N)C(N)=O)C(C)C)[C@@H](C)O | – | 20 | 1020 | Plasma GH release [7]: 2790 ng/mL
4 | CC[C@H](C)[C@H](NC(=O)[C@H](C)NC(=O)[C@H](CC(=O)O)NC(=O)[C@@H](C)NC(=O)[C@@H](N)Cc1ccc(O)cc1)C(=O)N[C@@H](Cc1ccccc1)C(=O)N[C@H](C(=O)N[C@@H](CC(N)=O)C(=O)N[C@@H](CO)C(=O)N[C@@H](Cc1ccc(O)cc1)C(=O)N[C@@H](CCCN=C(N)N)C(=O)N[C@@H](CCCCN)C(=O)N[C@H](C(=O)N[C@@H](CC(C)C)C(=O)NCC(=O)N[C@@H](CCC(N)=O)C(=O)N[C@@H](CC(C)C)C(=O)N[C@@H](CO)C(=O)N[C@@H](C)C(=O)N[C@@H](CCCN=C(N)N)C(=O)N[C@@H](CCCCN)C(=O)N[C@@H](CC(C)C)C(=O)N[C@@H](CC(C)C)C(=O)N[C@@H](CCC(N)=O)C(=O)N[C@@H](CC(=O)O)C(=O)N[C@H](C(=O)N[C@@H](CC(C)C)C(N)=O)[C@@H](C)CC)C(C)C)[C@@H](C)O (stereo in doubt; 3) | 0.001 | < 5 | – | Plasma GH release [8]: 741 ng/mL; Plasma GH release [9]: 507 ng/mL
5 | H-YADAIFTNSYRKVLGQLSARKLLQDILSR-NH2 | 2 | 57 | – | Plasma GH release [10]: 1410 ng/mL; Plasma GH release [11]: 1720 ng/mL

— ChEMBL document CHEMBL1123585, “Differential effects of N-terminal modifications on the biological potencies of growth hormone releasing factor analogues with varying chain lengths” (1987)
